Measurements: ChEMBL document CHEMBL1133773, “Characterization of a novel analogue of 1alpha,25(OH)(2)-vitamin D(3) with two side chains: interaction with its nuclear receptor and cellular actions” (2000)
Calls of active or inactive are those of the source.

What was measured:
MCF7 = experiment: Inhibition of colony formation assays on MCF-7 cells; format: functional; settings: Homo sapiens, read-out: ED50 (the source's name)
Summary of the method: (§1)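 Soft agar clonal assay in six-well dishes with two layers: compound mixed into the 0.5% agar under layer, cells (1 × 10³/plate) in the 0.3% agar upper layer. Incubated 12 days at 37 °C in humidified 5% CO2. Colonies expressed as percent of untreated control plates. Triplicate plates per point, each experiment done at least three times; ED50 taken from dose-response curves.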

LNCaP [1] = experiment: Inhibition of colony formation assays on LNCaP cells; format: functional; settings: Homo sapiens, read-out: ED50 (the source's name); summary of the method: as §1
[2] = Effective dose for transcriptional activation in ROS 17/2.8 osteosarcoma cells; format: functional; settings: Rattus norvegicus; read-out: ED50 (the source's name)
[3] = Effective dose for Protease sensitivity; format: functional
Summary of the method: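 In vitro translated VDR labeled with [³⁵S]methionine, incubated 20 min at room temperature with ligand (10^-7–10^-11 M), then trypsin digestion 20 min; products resolved on 14% SDS-PAGE and autoradiographed. ED50 is the ligand concentration giving 50% of the maximal level of the major trypsin-resistant fragment. Trypsin level is given as both 15 and 20 µg/mL in the text.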

HL-60 = experiment: Inhibition of colony formation assays on HL-60 cells; format: functional; settings: Homo sapiens, read-out: ED50 (the source's name)
[4] = molecular target: T1, Vitamin D-binding protein (Homo sapiens) (UniProt P02774); experiment: Percentage binding to Human Vitamin D binding protein, relative competitive index (RCI)
T1 sequence (whole entry): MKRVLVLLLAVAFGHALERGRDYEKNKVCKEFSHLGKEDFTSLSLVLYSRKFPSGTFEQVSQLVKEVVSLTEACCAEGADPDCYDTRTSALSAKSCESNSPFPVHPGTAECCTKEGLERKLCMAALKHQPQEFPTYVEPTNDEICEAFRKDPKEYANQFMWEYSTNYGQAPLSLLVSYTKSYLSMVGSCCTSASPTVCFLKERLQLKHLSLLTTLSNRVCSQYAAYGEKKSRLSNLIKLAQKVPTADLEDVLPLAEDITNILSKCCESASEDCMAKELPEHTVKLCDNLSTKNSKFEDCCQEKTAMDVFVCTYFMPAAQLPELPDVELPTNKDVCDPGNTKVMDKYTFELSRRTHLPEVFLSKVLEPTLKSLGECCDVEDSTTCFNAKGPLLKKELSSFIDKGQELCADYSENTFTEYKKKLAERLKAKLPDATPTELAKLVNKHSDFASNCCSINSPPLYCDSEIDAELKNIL
Summary of the method: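 Steroid competition assay with human DBP: increasing unlabeled ligand or 125D standard incubated 4 h at 4 °C with a fixed concentration of [³H]125D. Bound and free ligand separated by charcoal-dextran. RCI calculated relative to 125D, which is set at 100%.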

[5] = molecular target: T2, Vitamin D3 receptor (Gallus gallus) (UniProt O42392); experiment: Percentage binding to chick intestinal vitamin D3 receptor, relative competitive index (RCI)
T2 sequence (whole entry): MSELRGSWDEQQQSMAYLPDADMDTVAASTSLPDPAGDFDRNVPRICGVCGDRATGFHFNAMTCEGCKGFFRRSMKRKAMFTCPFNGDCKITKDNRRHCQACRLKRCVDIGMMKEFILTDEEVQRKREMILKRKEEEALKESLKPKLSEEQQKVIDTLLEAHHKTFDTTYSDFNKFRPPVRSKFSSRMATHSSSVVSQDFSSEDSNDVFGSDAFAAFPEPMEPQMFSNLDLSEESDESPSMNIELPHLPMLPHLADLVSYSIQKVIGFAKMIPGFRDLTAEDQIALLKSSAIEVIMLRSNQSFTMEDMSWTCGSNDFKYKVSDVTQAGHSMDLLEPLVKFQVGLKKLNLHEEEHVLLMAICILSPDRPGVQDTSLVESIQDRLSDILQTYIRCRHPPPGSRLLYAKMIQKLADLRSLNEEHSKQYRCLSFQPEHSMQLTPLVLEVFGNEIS
Summary of the method: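 Competition binding to chick intestinal VDR: rising concentrations of competitor or unlabeled 125D incubated 4 h at 4 °C with a defined amount of [³H]125D. Bound ligand separated from free by hydroxyapatite. RCI computed with 125D defined as 100%.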

LNCaP [6] = experiment: Inhibition of colony formation assays on LNCaP cells; (NR: not reached at <= 10e -6M); format: functional, cell-based; settings: Homo sapiens; summary of the method: as §1

Row | EC50 (MCF7) [nM] | EC50 (LNCaP [1]) [nM] | EC50 [2] [nM] | EC50 (HL-60) [nM] | RCI [4] [%] | RCI [5] [%] | Structure (SMILES) | ED50 [3] [nM] | ED50 (LNCaP [6])
1 | 1.2 | 82 | 1 | 0.34 | 2.5 | 38 | C=C1/C(=C\C=C2/CCC[C@]3(C)[C@@H](C(CCCC(C)(C)O)CCCC(C)(C)O)CC[C@@H]23)C[C@@H](O)C[C@@H]1O | 180 | 
2 |  |  |  |  | 100 |  | C=C1/C(=C\C=C2/CCC[C@]3(C)[C@@H]([C@H](C)CCCC(C)(C)O)CC[C@@H]23)C[C@@H](O)C[C@@H]1O | 5.9 | inactive
3 |  |  |  |  | 2.6 | 147 | C=C1/C(=C\C=C2/CCC[C@]3(C)[C@@H]([C@@H](C)CCCC(C)(C)O)CC[C@@H]23)C[C@@H](O)C[C@@H]1O | 0.13 | 
